Tests used:
[1] = tested on: Human immunodeficiency virus 1; assay: Antiviral activity against HIV1 in human MT2 cells; assay type: functional, organism-based
How it was run: (§1)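 MT-2 cells in RPMI 1640 with 10% FBS and 10 mM HEPES, infected with HIV-1 LAI at MOI 0.001 TCID50/cell. Incubated with threefold serial dilutions, three wells per dilution. EC50 taken as the concentration inhibiting p24 antigen production by 50%.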

[2] = Cytotoxicity against human PBMC by XTT assay; assay type: cell-based
How it was run: (§2)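 Fresh human PBMCs, seronegative for HIV and HBV, infected with HIV-1 clade B HT/92/599. Antiviral read-out by reverse transcriptase reduction; cytotoxicity by XTT staining. EC50, CC50 and CC50/EC50 taken from data plots, given as mean ± standard deviation of triplicate determinations.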

Rattus norvegicus [3] = assay: Elimination half life in Sprague-Dawley rat assessed as tenofovir level at 30 mg/kg, po administered daily for 7 days measured on day 1; assay type: ADME, organism-based; design: dose 30 mg/kg, route oral; details: in vivo, 168 h
How it was run: (§3)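 Oral once daily for 7 days, vehicle or 10, 30 or 100 mg/kg/day, Sprague-Dawley rats 8-12 weeks old, not fasted. Plasma sampled 0.5, 1, 2, 4, 12, 24 h after dosing on days 1 and 7 (1 rat/sex/time point). CMX157 and tenofovir measured by HPLC-MS/MS, LOQ 1 ng/ml (values below set to zero). Noncompartmental analysis; Cmax/Tmax by direct observation, AUC by linear-log trapezoidal rule.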

Rattus norvegicus [4] = assay: Tmax in Sprague-Dawley rat assessed as tenofovir level at 10 mg/kg, po administered daily for 7 days measured on day 7; assay type: ADME, organism-based; design: dose 10 mg/kg, route oral; details: in vivo, 168 h; how it was run: as §3
Rattus norvegicus [5] = assay: Tmax in Sprague-Dawley rat assessed as tenofovir level at 30 mg/kg, po administered daily for 7 days measured on day 1; assay type: ADME, organism-based; design: dose 30 mg/kg, route oral; details: in vivo, 168 h; how it was run: as §3
Rattus norvegicus [6] = assay: Elimination half life in Sprague-Dawley rat assessed as tenofovir level at 10 mg/kg, po administered daily for 7 days measured on day 7; assay type: ADME, organism-based; design: dose 10 mg/kg, route oral; details: in vivo, 168 h; how it was run: as §3
Rattus norvegicus [7] = assay: AUC (0 to infinity) in Sprague-Dawley rat assessed as tenofovir level at 100 mg/kg, po administered daily for 7 days measured on day 7; assay type: ADME, organism-based, Plasma; design: time infinity, dose 100 mg/kg, route oral; details: in vivo, 168 h; how it was run: as §3
Hepatitis B virus [8] = assay: Antiviral activity against HBV in human HepG2(2.2.15) cells assessed as viral DNA levels treated for 9 days measured after 24 hrs; assay type: functional, organism-based
How it was run: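 Confluent 2.2.15 cells in RPMI 1640 with 2% FBS, given nine consecutive daily doses with daily medium change (six cultures per concentration on two replicate plates). HBV DNA quantified by blot hybridization 24 h after the last treatment.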

[9] = Cytotoxicity against human MT2 cells; assay type: cell-based
How it was run: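 MT-2 cells in RPMI 1640 with 10% FBS and 10 mM HEPES, exposed to threefold serial drug dilutions. CC50 calculated from cell counts and viability.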

[10] = Selectivity index, ratio of CC50 for human MT2 cells to EC50 for HIV1 LAI; assay type: toxicity, cell-based; details: read-out: Ratio CC50/EC50
[11] = Selectivity index, ratio of CC50 for human PBMC to EC50 for HIV1 clade B HT/92/599 isolate; how it was run: as §2
Rattus norvegicus [12] = assay: Elimination half life in Sprague-Dawley rat assessed as tenofovir level at 30 mg/kg, po administered daily for 7 days measured on day 7; assay type: ADME, organism-based; design: dose 30 mg/kg, route oral; details: in vivo, 168 h; how it was run: as §3
Rattus norvegicus [13] = assay: Tmax in Sprague-Dawley rat assessed as tenofovir level at 100 mg/kg, po administered daily for 7 days measured on day 7; assay type: ADME, organism-based; design: dose 100 mg/kg, route oral; details: in vivo, 168 h; how it was run: as §3
[14] = tested on: Human immunodeficiency virus 1; assay: Antiviral activity against HIV1 LAI in human MT2 cells assessed as inhibition of p24 antigen production by ELISA; assay type: functional, organism-based; details: Human immunodeficiency virus 1, LAI; how it was run: as §1
Rattus norvegicus [15] = assay: Tmax in Sprague-Dawley rat assessed as tenofovir level at 10 mg/kg, po administered daily for 7 days measured on day 1; assay type: ADME, organism-based; design: dose 10 mg/kg, route oral; details: in vivo, 168 h; how it was run: as §3
[16] = tested on: Human immunodeficiency virus 1; assay: Antiviral activity against HIV1 clade B HT/92/599 isolate in human PBMC assessed as reduction in reverse transcriptase; assay type: functional, organism-based; details: Human immunodeficiency virus 1, clade B; how it was run: as §2
Rattus norvegicus [17] = assay: AUC (0 to infinity) in Sprague-Dawley rat assessed as tenofovir level at 10 mg/kg, po administered daily for 7 days measured on day 7; assay type: ADME, organism-based, Plasma; design: time infinity, dose 10 mg/kg, route oral; details: in vivo, 168 h; how it was run: as §3
[18] = Cytotoxicity against human HepG2 cells by MTS assay; assay type: cell-based; details: human, HepG2 cells
How it was run: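 Exponentially growing HepG2 cells (parent hepatoma line); cytostatic effect measured by MTS method.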

Rattus norvegicus [19] = assay: Elimination half life in Sprague-Dawley rat assessed as tenofovir level at 100 mg/kg, po administered daily for 7 days measured on day 7; assay type: ADME, organism-based; design: dose 100 mg/kg, route oral; details: in vivo, 168 h; how it was run: as §3
Rattus norvegicus [20] = assay: Elimination half life in Sprague-Dawley rat assessed as tenofovir level at 10 mg/kg, po administered daily for 7 days measured on day 1; assay type: ADME, organism-based; design: dose 10 mg/kg, route oral; details: in vivo, 168 h
How it was run: (§4)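 Sprague-Dawley rats (3/sex/group), about 8 to 12 weeks old and not fasted, got vehicle or 10, 30 or 100 mg/kg/day orally once daily for 7 days. Blood was drawn at 0.5, 1, 2, 4, 12 and 24 h after dosing on days 1 and 7 (1 rat/sex/time point). Plasma was deproteinized, then HPLC-MS/MS (LOQ 1 ng/ml, values below set to zero). Noncompartmental analysis, AUC by linear-log trapezoidal rule.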

Rattus norvegicus [21] = assay: Elimination half life in Sprague-Dawley rat assessed as tenofovir level at 100 mg/kg, po administered daily for 7 days measured on day 1; assay type: ADME, organism-based; design: dose 100 mg/kg, route oral; details: in vivo, 168 h; how it was run: as §3
Rattus norvegicus [22] = assay: Tmax in Sprague-Dawley rat assessed as tenofovir level at 30 mg/kg, po administered daily for 7 days measured on day 7; assay type: ADME, organism-based; design: dose 30 mg/kg, route oral; details: in vivo, 168 h; how it was run: as §3
Rattus norvegicus [23] = assay: AUC (0 to infinity) in Sprague-Dawley rat assessed as tenofovir level at 30 mg/kg, po administered daily for 7 days measured on day 7; assay type: ADME, organism-based, Plasma; design: time infinity, dose 30 mg/kg, route oral; details: in vivo, 168 h; how it was run: as §3
Rattus norvegicus [24] = assay: Tmax in Sprague-Dawley rat assessed as tenofovir level at 100 mg/kg, po administered daily for 7 days measured on day 1; assay type: ADME, organism-based; design: dose 100 mg/kg, route oral; details: in vivo, 168 h; how it was run: as §3
Rattus norvegicus [25] = assay: AUC (0 to infinity) in Sprague-Dawley rat assessed as tenofovir level at 100 mg/kg, po administered daily for 7 days measured on day 1; assay type: ADME, organism-based, Plasma; design: time infinity, dose 100 mg/kg, route oral; details: in vivo, 168 h; how it was run: as §3
Rattus norvegicus [26] = assay: AUC (0 to infinity) in Sprague-Dawley rat assessed as tenofovir level at 30 mg/kg, po administered daily for 7 days measured on day 1; assay type: ADME, organism-based, Plasma; design: time infinity, dose 30 mg/kg, route oral; details: in vivo, 168 h; how it was run: as §4
Hepatitis B virus [27] = assay: Antiviral activity against HBV in human HepAD38 cells assessed as intracellular viral DNA levels treated for 3 days measured on day 6 […] by RT-PCR; assay type: functional, organism-based
How it was run: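 HepAD38 cells seeded at 5 x 10^5/well, grown 2-3 days with 0.3 µg/ml tetracycline, then induced by PBS wash and tetracycline/G418-free medium with or without compound at 37°C, 5% CO2. Medium changed after 3 days. Intracellular HBV DNA measured on day 6 postinduction by TaqMan real-time PCR against a plasmid standard curve, given as % of mock.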

[28] = Cytotoxicity against human HepG2(2.2.15) cells after 24 hrs by neutral red uptake assay; assay type: cell-based; details: human, HepG2 2.2.15 cells
How it was run: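 Confluent 2.2.15 cells given nine daily treatments. Neutral red uptake read by absorbance of internalized dye 24 h after the last treatment, three cultures per concentration.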

Rattus norvegicus [29] = assay: AUC (0 to infinity) in Sprague-Dawley rat assessed as tenofovir level at 10 mg/kg, po administered daily for 7 days measured on day 1; assay type: ADME, organism-based, Plasma; design: time infinity, dose 10 mg/kg, route oral; details: in vivo, 168 h; how it was run: as §3
[30] = Selectivity index, ratio of CC50 for human HepG2 cells to EC50 for HBV
[31] = Selectivity index, ratio of CC50 for human HepG2(2.2.15) cells to EC50 for HBV

CCCCCCCCCCCCCCCCOCCCOP(=O)(O)COCCn1cnc2c(N)nc(N)nc21
EC50 [1]: 0.02 nM

C[C@H](Cn1cnc2c(N)ncnc21)OCP(=O)(O)O [TENOFOVIR ANHYDROUS]
CC50 [2]: 1.27 mM
beta t1/2 (Rattus norvegicus [3]): 10.1 h
Tmax (Rattus norvegicus [4]): 2.4 h
Tmax (Rattus norvegicus [5]): 4 h
beta t1/2 (Rattus norvegicus [6]): 9.2 h
AUC (Rattus norvegicus [7]): 7373.4 ng·h/mL
EC50 (Hepatitis B virus [8]): 7.2 µM
CC50 [9]: > 100 µM
selectivity ratio [10]: > 154
Ratio CC50/EC50 [11]: 396
beta t1/2 (Rattus norvegicus [12]): 7.6 h
Tmax (Rattus norvegicus [13]): 12 h
EC50 [14]: 650 nM
Tmax (Rattus norvegicus [15]): 2 h
EC50 [16]: 3.2 µM
AUC (Rattus norvegicus [17]): 1226.9 ng·h/mL
CC50 [18]: > 100 µM
beta t1/2 (Rattus norvegicus [19]): 9 h
beta t1/2 (Rattus norvegicus [20]): 10.9 h
beta t1/2 (Rattus norvegicus [21]): 7.2 h
Tmax (Rattus norvegicus [22]): 4 h
AUC (Rattus norvegicus [23]): 2790.5 ng·h/mL
Tmax (Rattus norvegicus [24]): 12 h
AUC (Rattus norvegicus [25]): 3639.5 ng·h/mL
AUC (Rattus norvegicus [26]): 1808.1 ng·h/mL
EC50 (Hepatitis B virus [27]): 2250 nM
CC50 at 24 h [28]: > 300 µM
AUC (Rattus norvegicus [29]): 775.2 ng·h/mL
Ratio CC50/EC50 [30]: >133
Ratio CC50/EC50 [31]: >41.7

Source: ChEMBL document CHEMBL1152819, “Evaluation of hexadecyloxypropyl-9-R-[2-(Phosphonomethoxy)propyl]- adenine, CMX157, as a potential treatment for human immunodeficiency virus type 1 and hepatitis B virus infections” (Antimicrob Agents Chemother, 2007)
